From ChEMBL document CHEMBL4219191, “Discovery of new A- and B-type laxaphycins with synergistic anticancer activity” (Bioorg Med Chem, 2018)
Starred links: 1 amine or outer side, 2 acyl side, 3 side chain; linkers in the order of their positions; H or OH if unused. Non-standard residues stand in square brackets, D forms with d. Residues, ends and D or L forms follow the SMILES beside them. dβ3hAhp = CCCCC[C@H](CC(=O)[*:2])N[*:1]; d(aIle) = CC[C@H](C)[C@@H](N)C(=O)O; Hyp = O=C(O)[C@@H]1C[C@@H](O)CN1; X1 = C/C=C(/N[*:1])C(=O)[*:2]; hSer = N[C@@H](CCO)C(=O)O

Tests used:
HCT-116 [1] = test: Antiproliferative activity against human HCT116 cells after 48 hrs by MTT assay; format: functional, cell-based; details: HCT-116, 48 h
How it was run: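 HCT116 cells grown in DMEM with 10% FBS at 37 °C under 5% CO2. 10,000 cells per well were seeded and treated 24 h later with a concentration series in DMSO (0.5%). After 48 h more, MTT viability was read. Run in triplicate; IC50 by nonlinear regression.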

HCT-116 [2] = test: Synergistic antiproliferative activity against human HCT116 cells assessed as combination index at 1 uM after 48 hrs in presence of 32 uM laxaphycin A by MTT assay; format: functional
HCT-116 [3] = test: Synergistic antiproliferative activity against human HCT116 cells assessed as combination index at 0.32 uM after 48 hrs in presence of 10 uM laxaphycin A by MTT assay; format: functional
HCT-116 [4] = test: Synergistic antiproliferative activity against human HCT116 cells assessed as combination index at 0.1 uM after 48 hrs in presence of 3.2 uM laxaphycin A by MTT assay; format: functional
HCT-116 [5] = test: Synergistic antiproliferative activity against human HCT116 cells assessed as combination index at 0.032 uM after 48 hrs in presence of 1 uM laxaphycin A by MTT assay; format: functional
HCT-116 [6] = test: Synergistic antiproliferative activity against human HCT116 cells assessed as combination index at 32 uM after 48 hrs in presence of 320 uM laxaphycin A by MTT assay; format: functional
HCT-116 [7] = test: Synergistic antiproliferative activity against human HCT116 cells assessed as combination index at 10 uM after 48 hrs in presence of 100 uM laxaphycin A by MTT assay; format: functional
HCT-116 [8] = test: Synergistic antiproliferative activity against human HCT116 cells assessed as combination index at 3.2 uM after 48 hrs in presence of 32 uM laxaphycin A by MTT assay; format: functional
HCT-116 [9] = test: Synergistic antiproliferative activity against human HCT116 cells assessed as combination index at 1 uM after 48 hrs in presence of 10 uM laxaphycin A by MTT assay; format: functional
HCT-116 [10] = test: Synergistic antiproliferative activity against human HCT116 cells assessed as combination index at 0.32 uM after 48 hrs in presence of 3.2 uM laxaphycin A by MTT assay; format: functional
HCT-116 [11] = test: Synergistic antiproliferative activity against human HCT116 cells assessed as combination index at 0.1 uM after 48 hrs in presence of 1 uM laxaphycin A by MTT assay; format: functional
HCT-116 [12] = test: Synergistic antiproliferative activity against human HCT116 cells assessed as combination index at 10 uM after 48 hrs in presence of 1 uM laxaphycin B4 by MTT assay; format: functional
HCT-116 [13] = test: Synergistic antiproliferative activity against human HCT116 cells assessed as combination index at 32 uM after 48 hrs in presence of 1 uM laxaphycin B4 by MTT assay; format: functional
HCT-116 [14] = test: Synergistic antiproliferative activity against human HCT116 cells assessed as combination index at 10 uM after 48 hrs in presence of 0.32 uM laxaphycin B4 by MTT assay; format: functional
HCT-116 [15] = test: Synergistic antiproliferative activity against human HCT116 cells assessed as combination index at 3.2 uM after 48 hrs in presence of 0.1 uM laxaphycin B4 by MTT assay; format: functional
HCT-116 [16] = test: Synergistic antiproliferative activity against human HCT116 cells assessed as combination index at 1 uM after 48 hrs in presence of 0.032 uM laxaphycin B4 by MTT assay; format: functional
HCT-116 [17] = test: Synergistic antiproliferative activity against human HCT116 cells assessed as combination index at 320 uM after 48 hrs in presence of 32 uM laxaphycin B4 by MTT assay; format: functional
HCT-116 [18] = test: Synergistic antiproliferative activity against human HCT116 cells assessed as combination index at 100 uM after 48 hrs in presence of 10 uM laxaphycin B4 by MTT assay; format: functional
HCT-116 [19] = test: Synergistic antiproliferative activity against human HCT116 cells assessed as combination index at 32 uM after 48 hrs in presence of 3.2 uM laxaphycin B4 by MTT assay; format: functional
HCT-116 [20] = test: Synergistic antiproliferative activity against human HCT116 cells assessed as combination index at 3.2 uM after 48 hrs in presence of 0.32 uM laxaphycin B4 by MTT assay; format: functional
HCT-116 [21] = test: Synergistic antiproliferative activity against human HCT116 cells assessed as combination index at 1 uM after 48 hrs in presence of 0.1 uM laxaphycin B4 by MTT assay; format: functional

`CCCCCCC[C@@H]1CC(=O)N[C@@H](C(C)C)C(=O)N[C@H]([C@@H](O)C(C)C)C(=O)N[C@@H](CCO)C(=O)N[C@H]([C@@H](O)C(C)C)C(=O)N[C@@H](CCC(N)=O)C(=O)N(C)[C@@H]([C@@H](C)CC)C(=O)N[C@H]([C@@H](O)C(N)=O)C(=O)N[C@@H]([C@@H](C)O)C(=O)N2C[C@H](O)C[C@H]2C(=O)N[C@H](CC(C)C)C(=O)N[C@@H]([C@@H](C)O)C(=O)N1` was tested, and the IC50 (HCT-116 [1]) was 1.7 µM, the CI (HCT-116 [2]) was 0.029 and the CI (HCT-116 [3]) was 0.063. The CI (HCT-116 [4]) was 0.121, the CI (HCT-116 [5]) was 5.267 and the CI (HCT-116 [6]) was 0.0002. The CI (HCT-116 [7]) was 0.0001, the CI (HCT-116 [8]) was 0.0005 and the CI (HCT-116 [9]) was 0.1157. It also gave a CI (HCT-116 [10]) of 0.2909 and a CI (HCT-116 [11]) of 0.2457.

For `C/C=C1/NC(=O)[C@H](CCO)NC(=O)C[C@@H](CCCCC)NC(=O)CNC(=O)[C@H](CC(C)C)NC(=O)[C@@H]([C@@H](C)CC)NC(=O)[C@H](C(C)C)NC(=O)[C@@H](CC(C)C)NC(=O)[C@@H](Cc2ccccc2)NC(=O)[C@H](CCO)NC(=O)[C@@H]2C[C@@H](O)CN2C1=O` (cyclo(G[dβ3hAhp][hSer][X1][Hyp][hSer][dF][dL]V[d(aIle)]L)), the IC50 (HCT-116 [1]) was 29 µM.

Molecule `C/C=C1/NC(=O)[C@H](CCO)NC(=O)C[C@@H](CCCCC)NC(=O)CNC(=O)[C@H](CC(C)C)NC(=O)[C@@H]([C@@H](C)CC)NC(=O)[C@H]([C@@H](C)CC)NC(=O)[C@@H](CC(C)C)NC(=O)[C@@H](Cc2ccccc2)NC(=O)[C@H](CCO)NC(=O)[C@@H]2C[C@@H](O)CN2C1=O` [LAXAPHYCIN A] (cyclo(G[dβ3hAhp][hSer][X1][Hyp][hSer][dF][dL]I[d(aIle)]L)) has a CI (HCT-116 [12]) of 0.1157, an IC50 (HCT-116 [1]) of 23 µM and a CI (HCT-116 [13]) of 0.029. It also gave a CI (HCT-116 [14]) of 0.063, a CI (HCT-116 [15]) of 0.121 and a CI (HCT-116 [16]) of 5.267. For the same molecule, the CI (HCT-116 [17]) was 0.0002, the CI (HCT-116 [18]) was 0.0001 and the CI (HCT-116 [19]) was 0.0005. It also gave a CI (HCT-116 [20]) of 0.2909 and a CI (HCT-116 [21]) of 0.2457.
